According to ChEMBL document CHEMBL3871288, “Marine sponge alkaloids as a source of anti-bacterial adjuvants” (Bioorg Med Chem Lett, 2016):

How the values were obtained:
Staphylococcus aureus [1] = assay: Potentiation of oxacillin-induced antibacterial activity against methicillin-resistant Staphylococcus aureus BAA-1556 assessed as oxacillin MIC at 10 uM measured after 16 to 18 hrs by serial dilution assay (reference value: 32 ug/ml); format: functional
Staphylococcus aureus [2] = assay: Antibiofilm activity against methicillin-resistant Staphylococcus aureus BAA-1685 after 24 hrs by crystal violet staining based assay; format: functional; conditions: BAA-1685, 24 h
Acinetobacter baumannii [3] = assay: Potentiation of meropenem-induced antibacterial activity against Acinetobacter baumannii AB5075 assessed as meropenem MIC at 10 uM measured after 16 to 18 hrs by serial dilution assay (reference value: 32 ug/ml); format: functional
Acinetobacter baumannii [4] = assay: Antibiofilm activity against Acinetobacter baumannii ATCC 19606 after 24 hrs by crystal violet staining based assay; format: functional; conditions: ATCC 19606, 24 h
Staphylococcus aureus [5] = assay: Potentiation of oxacillin-induced antibacterial activity against methicillin-resistant Staphylococcus aureus BAA-1556 assessed as oxacillin MIC at 5 uM measured after 16 to 18 hrs by serial dilution assay (reference value: 32 ug/ml); format: functional
Acinetobacter baumannii [6] = assay: Antibiofilm activity against Acinetobacter baumannii ATCC 19606 at 50 uM after 24 hrs by crystal violet staining based assay relative to control; format: functional; conditions: ATCC 19606, 24 h
Staphylococcus aureus [7] = assay: Potentiation of oxacillin-induced antibacterial activity against methicillin-resistant Staphylococcus aureus BAA-1556 assessed as oxacillin MIC at 25 uM measured after 16 to 18 hrs by serial dilution assay (reference value: 32 ug/ml); format: functional
Staphylococcus aureus [8] = assay: Potentiation of vancomycin-induced antibacterial activity against vancomycin intermediate Staphylococcus aureus ATCC 700699 assessed as vancomycin MIC at 25 uM measured after 16 to 18 hrs by serial dilution assay (reference value: 8 ug/ml); format: functional; conditions: Mu50
How it was run: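 Vancomycin MIC was measured against vancomycin-intermediate S. aureus ATCC 700699 with the alkaloid co-dosed at a fixed concentration. Levels used across the series were 25 and 50 µM.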

Staphylococcus aureus [9] = assay: Potentiation of oxacillin-induced antibacterial activity against methicillin-resistant Staphylococcus aureus harboring vraR mutant assessed as oxacillin MIC at 25 uM measured after 16 to 18 hrs by serial dilution assay; format: functional
Staphylococcus aureus [10] = assay: Potentiation of oxacillin-induced antibacterial activity against methicillin-resistant Staphylococcus aureus BAA-1556 assessed as oxacillin MIC at 40 uM measured after 16 to 18 hrs by serial dilution assay (reference value: 32 ug/ml); format: functional
Pseudomonas aeruginosa = assay: Antibiofilm activity against Pseudomonas aeruginosa PA14 after 24 hrs by crystal violet staining based assay; format: functional; conditions: PA14, 24 h
Staphylococcus aureus [11] = assay: Ratio of oxacillin MIC for methicillin-resistant Staphylococcus aureus BAA-1556 in presence of test compound to oxacillin MIC for methicillin-resistant Staphylococcus aureus harboring vraR mutant in presence of test compound; format: functional
Staphylococcus aureus [12] = assay: Potentiation of oxacillin-induced antibacterial activity against methicillin-resistant Staphylococcus aureus BAA-1556 assessed as oxacillin MIC at 50 uM measured after 16 to 18 hrs by serial dilution assay (reference value: 32 ug/ml); format: functional
Staphylococcus aureus [13] = assay: Potentiation of vancomycin-induced antibacterial activity against vancomycin intermediate Staphylococcus aureus ATCC 700699 assessed as vancomycin MIC at 50 uM measured after 16 to 18 hrs by serial dilution assay (reference value: 8 ug/ml); format: functional; conditions: Mu50
Acinetobacter baumannii [14] = assay: Antibiofilm activity against Acinetobacter baumannii ATCC 19606 at 100 uM after 24 hrs by crystal violet staining based assay relative to control; format: functional; conditions: ATCC 19606, 24 h
Staphylococcus aureus [15] = assay: Potentiation of oxacillin-induced antibacterial activity against methicillin-resistant Staphylococcus aureus NE481 assessed as oxacillin MIC at 25 uM measured after 16 to 18 hrs by serial dilution assay (reference value: 1 ug/ml)

| SMILES | MIC (Staphylococcus aureus [1]) [µg/mL] | IC50 (Staphylococcus aureus [2]) [µM] | MIC (Acinetobacter baumannii [3]) [µg/mL] | IC50 (Acinetobacter baumannii [4]) [µM] | MIC (Staphylococcus aureus [5]) [µg/mL] | inhibition at 50 µM (Acinetobacter baumannii [6]) [%] | MIC (Staphylococcus aureus [7]) [µg/mL] | MIC (Staphylococcus aureus [8]) [µg/mL] | MIC (Staphylococcus aureus [9]) [µg/mL] | MIC (Staphylococcus aureus [10]) [µg/mL] | IC50 (Pseudomonas aeruginosa) [µM] | Ratio (Staphylococcus aureus [11]) | MIC (Staphylococcus aureus [12]) [µg/mL] | MIC (Staphylococcus aureus [13]) [µg/mL] | inhibition at 100 µM (Acinetobacter baumannii [14]) [%] | MIC (Staphylococcus aureus [15]) [µg/mL] |
| --- | --- | --- | --- | --- | --- | --- | --- | --- | --- | --- | --- | --- | --- | --- | --- | --- |
| Nc1ncc([C@@H]2[C@@H](CNC(=O)c3cc(Br)c(Br)[nH]3)[C@H](CNC(=O)c3cc(Br)c(Br)[nH]3)[C@H]2c2cnc(N)[nH]2)[nH]1 | 2 | 15.3 | 8 | > 50 | 8 | 48 | – | – | – | – | – | – | – | – | – | – |
| Nc1ncc([C@@H]2[C@@H](CNC(=O)c3cc(Br)c[nH]3)[C@H](CNC(=O)c3cc(Br)c[nH]3)[C@H]2c2cnc(N)[nH]2)[nH]1 | – | 37.6 | – | 30.5 | – | – | – | – | – | – | – | – | – | – | – | – |
| Nc1nc([C@@H]2c3[nH]c(N)nc3C[C@H](CNC(=O)c3cc(Br)c[nH]3)[C@H]2CNC(=O)c2cc(Br)c(Br)[nH]2)c[nH]1 [BROMOAGELIFERIN] | 2 | 10.6 | 8 | 28.3 | 16 | – | – | – | – | – | – | – | – | – | – | – |
| Nc1ncc(/C=C/CNC(=O)c2cc(Br)c(Br)[nH]2)[nH]1 [OROIDIN] | – | 77.3 | – | > 100 | – | – | 8 | 4 | 2 | 2 | 166 | 4 | 0.5 | 2 | 29 | 0.5 |
